What was measured:
[1] = target: T1, A disintegrin and metalloproteinase with thrombospondin motifs 4 (Homo sapiens, UniProt O75173); assay: Inhibition of human recombinant ADAMTS-4 using QTVTWPDMELPLPRNITEGEARGSVIL-TVKPIFEVSPSPL(biotinyl)K as substrate incubated for 10 mins prior to substrate addition measured after 3 hrs by spectrophotometry
T1 sequence (O75173 whole entry): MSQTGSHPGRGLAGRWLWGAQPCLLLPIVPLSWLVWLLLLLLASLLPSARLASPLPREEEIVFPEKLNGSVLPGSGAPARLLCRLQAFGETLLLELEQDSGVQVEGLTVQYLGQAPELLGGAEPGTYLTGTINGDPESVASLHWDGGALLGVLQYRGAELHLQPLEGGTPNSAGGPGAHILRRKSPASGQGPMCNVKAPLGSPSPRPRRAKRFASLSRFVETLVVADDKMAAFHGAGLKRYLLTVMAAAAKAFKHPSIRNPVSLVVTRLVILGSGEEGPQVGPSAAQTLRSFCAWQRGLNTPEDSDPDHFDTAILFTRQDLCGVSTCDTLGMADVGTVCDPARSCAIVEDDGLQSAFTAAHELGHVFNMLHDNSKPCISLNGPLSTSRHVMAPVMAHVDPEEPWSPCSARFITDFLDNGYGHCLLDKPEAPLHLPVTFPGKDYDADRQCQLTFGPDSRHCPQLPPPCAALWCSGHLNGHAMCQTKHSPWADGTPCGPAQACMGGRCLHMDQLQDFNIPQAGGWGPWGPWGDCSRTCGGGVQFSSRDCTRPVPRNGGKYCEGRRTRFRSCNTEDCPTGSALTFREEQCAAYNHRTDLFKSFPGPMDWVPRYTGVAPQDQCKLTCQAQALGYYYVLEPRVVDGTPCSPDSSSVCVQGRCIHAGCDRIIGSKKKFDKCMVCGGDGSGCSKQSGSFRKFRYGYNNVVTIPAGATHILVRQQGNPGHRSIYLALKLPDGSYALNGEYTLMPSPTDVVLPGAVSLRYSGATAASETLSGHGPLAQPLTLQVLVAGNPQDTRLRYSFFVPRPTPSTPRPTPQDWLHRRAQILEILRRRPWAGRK
Procedure, shortened: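 It was then added to streptavidin wells coated with the biotinylated 41-mer aggrecan peptide and reacted for 3 h at 37 °C. Cleavage product was detected by BC-3 anti-ARGxx ELISA with HRP and TMB, read at 450 nm.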

[2] = target: T2, A disintegrin and metalloproteinase with thrombospondin motifs 5 (Homo sapiens, UniProt Q9UNA0); assay: Inhibition of human recombinant ADAMTS-5 using QTVTWPDMELPLPRNITEGEARGSVIL-TVKPIFEVSPSPL(biotinyl)K as substrate incubated 10 mins prior to substrate addition measured after 3 hrs by spectrophotometry
T2 sequence (Q9UNA0 whole entry): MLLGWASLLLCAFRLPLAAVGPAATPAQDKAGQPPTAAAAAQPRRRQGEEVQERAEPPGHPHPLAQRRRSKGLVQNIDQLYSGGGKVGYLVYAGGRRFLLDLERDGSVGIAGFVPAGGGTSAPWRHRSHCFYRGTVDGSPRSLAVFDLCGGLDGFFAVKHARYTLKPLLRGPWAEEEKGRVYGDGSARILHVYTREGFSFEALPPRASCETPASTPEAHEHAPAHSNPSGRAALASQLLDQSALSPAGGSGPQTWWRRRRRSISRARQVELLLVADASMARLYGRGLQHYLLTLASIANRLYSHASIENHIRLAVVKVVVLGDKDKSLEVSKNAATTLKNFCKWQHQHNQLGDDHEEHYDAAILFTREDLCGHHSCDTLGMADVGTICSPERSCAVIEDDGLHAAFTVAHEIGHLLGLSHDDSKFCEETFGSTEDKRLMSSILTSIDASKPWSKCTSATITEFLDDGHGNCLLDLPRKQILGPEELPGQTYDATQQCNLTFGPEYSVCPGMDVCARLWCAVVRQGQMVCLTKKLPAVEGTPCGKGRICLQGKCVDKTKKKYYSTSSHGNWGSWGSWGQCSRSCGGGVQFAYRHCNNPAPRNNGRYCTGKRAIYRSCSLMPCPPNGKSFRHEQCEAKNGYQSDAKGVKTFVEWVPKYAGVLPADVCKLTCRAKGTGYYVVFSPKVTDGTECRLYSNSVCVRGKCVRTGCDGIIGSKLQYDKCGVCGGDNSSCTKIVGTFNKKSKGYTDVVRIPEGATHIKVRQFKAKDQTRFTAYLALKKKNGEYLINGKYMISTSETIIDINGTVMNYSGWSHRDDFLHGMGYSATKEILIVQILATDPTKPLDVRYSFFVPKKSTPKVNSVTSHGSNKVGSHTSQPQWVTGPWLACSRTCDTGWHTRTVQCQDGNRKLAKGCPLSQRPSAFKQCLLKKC

[3] = target: T3, A disintegrin and metalloproteinase with thrombospondin motifs 5 (Homo sapiens) (UniProt Q9UNA0); assay: Inhibition of human recombinant ADAMTS-5 using QTVTWPDMELPLPRNITEGEARGSVIL-TVKPIFEVSPSPL(biotinyl)K as substrate at 100 uM incubated 10 mins prior to substrate addition measured after 3 hrs by spectrophotometry
T3 sequence (whole entry): T2 sequence (Q9UNA0 whole entry)

[4] = Solubility of the compound at 100 uM; type: physicochemical
[5] = target: T3, A disintegrin and metalloproteinase with thrombospondin motifs 5 (Homo sapiens); assay: Inhibition of human recombinant ADAMTS-5 using bovine articular aggrecan as substrate incubated 20 mins prior to substrate addition measured after 48 hrs by spectrophotometry
Procedure, shortened: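 ADAMTS-5 (3.4 µL of 600 nM stock) was pre-incubated 20 min at 37 °C with compound or 4% DMSO vehicle in Tris/NaCl/CaCl₂/Brij35, pH 7.5. Bovine articular aggrecan (50 µg/mL final) was added for 48 h at 37 °C, then stopped with EDTA. Samples were bound to PVDF and digested with chondroitinase ABC and keratanase. The ARGSVIL neoepitope was detected by BC-3 ELISA with TMB, read at 450 nm.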

In the case of `O=C(COc1ccc(C(F)(F)F)cc1)NNC(=S)NCCCCC1CCCCC1`, the IC50 [1] is reported as 0.61 µM and the IC50 [2] is reported as 0.54 µM.
`O=C(CNc1ccc(Cl)cc1)NNC(=S)NCc1ccc(-c2ccccc2)cc1` showed an IC50 [2] of 6.3 µM.
Compound `O=C(NNC(=S)NCc1ccc(-c2ccccc2)cc1)C1CNc2cc(Cl)ccc2O1` (stereo not given) has an IC50 [2] of 3.3 µM.
`O=C(COc1ccc(F)cc1)NNC(=S)NCc1ccc(-c2ccccc2)cc1` showed an IC50 [2] of 100 µM and an inhibition [3] of 49%.
In the case of `O=C(COc1ccc(Cl)cc1)NNC(=S)NCCCc1ccccc1`, the IC50 [1] is reported as 2 µM and the IC50 [2] is reported as 1.4 µM.
For `O=C(COc1ccc(Cl)cc1Cl)NNC(=S)NCc1ccc(-c2ccccc2)cc1`, the IC50 [2] was 1.2 µM.
Compound `O=C(Cc1ccc(-c2ccccc2)cc1)NNC(=S)NCCc1ccc(Cl)cc1` has an IC50 [2] of 5.2 µM.
Compound `O=C(COc1ccc(Cl)cc1)NNC(=S)NCc1cccnc1` has an IC50 [2] of 100 µM and an inhibition [3] of 50%.
In the case of `O=C(COc1ccc(Cl)cc1)Nn1ccn(Cc2ccc(-c3ccccc3)cc2)c1=S`, the IC50 [2] is reported as > 100 µM and the inhibition [3] is reported as < 30%.
Work on `O=C(COc1ccc(Cl)cc1)NCC(S)C(=O)NCCc1ccccc1` (stereo not given) yielded an IC50 [2] of 8.7 µM.
With `O=C(COc1ccccc1)NNC(=S)NCCCCC1CCCCC1` the IC50 [2] was > 100 µM and the inhibition [3] was < 20%.
Work on `O=C(COc1ccc([N+](=O)[O-])cc1)NNC(=S)NCCCCC1CCCCC1` yielded an IC50 [1] of 0.79 µM and an IC50 [2] of 0.81 µM.
Compound `O=C(Cc1nc(-c2ccccc2)no1)NNC(=S)NCCCCC1CCCCC1` has an IC50 [2] of 0.34 µM.
For `CC(=O)NNC(=S)NCCCCC1CCCCC1`, the IC50 [2] was > 100 µM and the inhibition [3] was < 20%.
`O=C(COc1ccc(Cl)cc1)NNC(=S)NCc1ccc(-c2ccccc2)cc1` showed an IC50 [2] of 1.2 µM.
`CN(CCCCc1ccccc1)C(=S)NNC(=O)COc1ccc(Cl)cc1` gave an IC50 [1] of 1.5 µM and an IC50 [2] of 1.1 µM.
For `O=C(COc1ccc(-c2ccccc2)cc1)NNC(=S)NCc1ccc(-c2ccccc2)cc1`, the solubility [4] was “Insoluble” and the IC50 [2] was 60 µM.
`O=C(COc1ccc(Cl)cc1)NNC(=S)N1CCC(Cc2ccccc2)CC1` gave an IC50 [2] of 1.6 µM.
In the case of `O=C(COc1ccccc1Cl)NNC(=S)NCc1ccc(-c2ccccc2)cc1`, the IC50 [2] is reported as 1.9 µM.
With `O=C(Cc1ccc(-c2ccccc2)cc1)NNC(=S)NCCCCC1CCCCC1` the IC50 [1] was 0.73 µM and the IC50 [2] was 0.3 µM.
`O=C(NNC(=S)NCc1ccc(-c2ccccc2)cc1)c1ccc(Cl)cc1` showed an IC50 [1] of 1.6 µM and an IC50 [2] of 0.7 µM.
Compound `O=C(COc1ccc(Cl)cc1)NNC(=S)NCCc1ccccc1` has an IC50 [2] of 2.8 µM.
For `COc1ccc(OCC(=O)NNC(=S)NCCCCC2CCCCC2)cc1`, the IC50 [2] was > 100 µM and the inhibition [3] was 50%.
`O=C(COc1ccc2ccccc2c1)NNC(=S)NCc1ccc(-c2ccccc2)cc1` gave an IC50 [2] of 3.2 µM.
With `O=C(COc1cccc(Cl)c1)NNC(=S)NCc1ccc(-c2ccccc2)cc1` the IC50 [2] was 2.1 µM.
`O=C(COc1ccc(OCc2ccccc2)cc1)NNC(=S)NCc1ccc(-c2ccccc2)cc1` showed an IC50 [2] of 1 µM.
Compound `O=C(COc1ccc(Cl)cc1)NNC(=S)NCCCn1ccnc1` has an IC50 [2] of 1.6 µM.
`CC(C)(Oc1ccc(Cl)cc1)C(=O)NNC(=S)NCc1ccc(-c2ccccc2)cc1` showed an IC50 [2] of 6.9 µM.
Compound `O=C(COc1ccc(Cl)cc1)NNC(=S)NCc1cccc(-c2ccccc2)c1` has an IC50 [2] of 2.3 µM.
Compound `COc1ccc(OCC(=O)NNC(=S)NCc2ccc(-c3ccccc3)cc2)cc1` has an IC50 [2] of 1.7 µM.
For `CN(NC(=S)NCCCCC1CCCCC1)C(=O)COc1ccc(Cl)cc1`, the IC50 [2] was > 100 µM and the inhibition [3] was < 30%.
With `O=C(NNC(=S)NCCCCC1CCCCC1)C1CNc2cc(Cl)ccc2O1` (stereo not given) the IC50 [2] was 1.26 µM.
`O=C(COc1ccc(Cl)cc1)NNC(=S)NCc1ccccc1-c1ccccc1` gave an IC50 [1] of 2.9 µM and an IC50 [2] of 0.49 µM.
For `O=C(COc1ccc(Cl)c(Cl)c1)NNC(=S)NCc1ccc(-c2ccccc2)cc1`, the IC50 [2] was 1.2 µM.
Compound `O=C(COc1cccc2ccccc12)NNC(=S)NCCCCC1CCCCC1` has an IC50 [1] of 1 µM and an IC50 [2] of 0.88 µM.
`O=C(COc1ccc(Cl)cc1)NNC(=S)NCc1ccccc1` gave an IC50 [2] of 12.6 µM.
For `O=C(COc1cccc2ccccc12)NNC(=S)NCc1ccc(-c2ccccc2)cc1`, the IC50 [2] was 4.1 µM.
With `O=C(COc1ccc(C(F)(F)F)cc1)NNC(=S)NCc1ccc(-c2ccccc2)cc1` the IC50 [2] was 1.7 µM.
For `O=C(Cc1nc(-c2cnccn2)no1)NNC(=S)NCCCCC1CCCCC1`, the IC50 [2] was 3.1 µM.
In the case of `O=C(COc1ccc(Cl)cc1)NNC(=S)NCCCCc1ccccc1`, the IC50 [2] is reported as 1 µM.
For `O=C(COc1ccc(Cl)cc1)NCC(=S)NCc1ccc(-c2ccccc2)cc1`, the IC50 [2] was > 100 µM and the inhibition [3] was < 30%.
In the case of `CN(NC(=S)NCc1ccc(-c2ccccc2)cc1)C(=O)COc1ccc(Cl)cc1`, the IC50 [2] is reported as > 100 µM and the inhibition [3] is reported as < 30%.
With `O=C(COc1ccccc1)NNC(=S)NCc1ccc(-c2ccccc2)cc1` the IC50 [2] was 10 µM.
In the case of `O=C(COc1ccc([N+](=O)[O-])cc1)NNC(=S)NCc1ccc(-c2ccccc2)cc1`, the IC50 [2] is reported as 4 µM.
With `O=C(NNC(=S)NCCCCC1CCCCC1)c1ccc(Cl)cc1` the inhibition [5] was “Dose-dependent effect”, the IC50 [1] was 1.4 µM and the IC50 [2] was 0.67 µM.
